# Data taken from ChEMBL document CHEMBL4689842, “EUbOPEN Chemogenomics Library wave 1” (2021).
# Test system: HEK-293T
# Experiment: Multiplex assay against HEK293T;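 as to Population Tubulin-Different-Phenotype (%): share of the cells with healthy nuclei that show this phenotype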
# Format: toxicity, cell-based
# Conditions: human
# Procedure, shortened: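 Per cents of healthy-nucleus cells form the tubulin, mitochondrial-mass and membrane-permeability phenotype values. Live cells were stained at seeding with Hoechst33342, BioTracker Green Microtubule Cytoskeleton Dye, MitoTracker Red and Annexin V Alexa Fluor 680. After compound addition they were imaged on a CQ1 microscope at 37°C and 5% CO2, and CellPathfinder machine-learning gating split them into Hoechst high-intensity objects or normal cells, normal cells into healthy, pyknosed or fragmented nuclei, and pyknosed cells into mitotic or apoptotic.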
# [1] = 12 h, 1 µM, compound concentration 1 uM, replicate 1
# [2] = 12 h, 1 µM, compound concentration 1 uM, replicate 2
# [3] = 12 h, 10 µM, compound concentration 10 uM, replicate 1
# [4] = 12 h, 10 µM, compound concentration 10 uM, replicate 2
# [5] = 24 h, 1 µM, compound concentration 1 uM, replicate 1
# [6] = 24 h, 1 µM, compound concentration 1 uM, replicate 2
# [7] = 24 h, 10 µM, compound concentration 10 uM, replicate 1
# [8] = 24 h, 10 µM, compound concentration 10 uM, replicate 2
# [9] = 48 h, 1 µM, compound concentration 1 uM, replicate 1
# [10] = 48 h, 1 µM, compound concentration 1 uM, replicate 2
# [11] = 48 h, 10 µM, compound concentration 10 uM, replicate 1
# [12] = 48 h, 10 µM, compound concentration 10 uM, replicate 2
compound,measurement,setting,value
COc1cc(Nc2nccc(-c3cnn4nc(OC)ccc34)n2)cc(C(F)(F)F)c1,Population Apoptotic (%),[1],47%
same,Population Fragmented Nuclei (%),[1],16%
same,Population Healthy Nuclei (%),[1],19%
same,Population Hoechst High Intensity Objects (%),[1],13%
same,Population Membrane Permeable-Phenotype (%),[1],2%
same,Population Mitochondria Different-Phenotype (%),[1],77%
same,Population Mitotic Cells (%),[1],52%
same,Population Normal (%),[1],86%
same,Population Pyknosed Nuclei (%),[1],64%
same,Population Tubulin-Different-Phenotype (%),[1],30%
same,Total Cell Count,[1],214
same,Population Apoptotic (%),[2],7%
same,Population Fragmented Nuclei (%),[2],6%
same,Population Healthy Nuclei (%),[2],44%
same,Population Hoechst High Intensity Objects (%),[2],1%
same,Population Membrane Permeable-Phenotype (%),[2],11%
same,Population Mitochondria Different-Phenotype (%),[2],14%
same,Population Mitotic Cells (%),[2],92%
same,Population Normal (%),[2],98%
same,Population Pyknosed Nuclei (%),[2],48%
same,Population Tubulin-Different-Phenotype (%),[2],17%
same,Total Cell Count,[2],192
same,Population Apoptotic (%),[3],68%
same,Population Fragmented Nuclei (%),[3],33%
same,Population Healthy Nuclei (%),[3],21%
same,Population Hoechst High Intensity Objects (%),[3],24%
same,Population Membrane Permeable-Phenotype (%),[3],7%
same,Population Mitochondria Different-Phenotype (%),[3],86%
same,Population Mitotic Cells (%),[3],31%
same,Population Normal (%),[3],75%
same,Population Pyknosed Nuclei (%),[3],44%
same,Population Tubulin-Different-Phenotype (%),[3],36%
same,Total Cell Count,[3],317
same,Population Apoptotic (%),[4],21%
same,Population Fragmented Nuclei (%),[4],6%
same,Population Healthy Nuclei (%),[4],34%
same,Population Hoechst High Intensity Objects (%),[4],11%
same,Population Membrane Permeable-Phenotype (%),[4],4%
same,Population Mitochondria Different-Phenotype (%),[4],37%
same,Population Mitotic Cells (%),[4],78%
same,Population Normal (%),[4],88%
same,Population Pyknosed Nuclei (%),[4],59%
same,Population Tubulin-Different-Phenotype (%),[4],33%
same,Total Cell Count,[4],275
same,Population Apoptotic (%),[5],47%
same,Population Fragmented Nuclei (%),[5],16%
same,Population Healthy Nuclei (%),[5],22%
same,Population Hoechst High Intensity Objects (%),[5],20%
same,Population Membrane Permeable-Phenotype (%),[5],2%
same,Population Mitochondria Different-Phenotype (%),[5],76%
same,Population Mitotic Cells (%),[5],52%
same,Population Normal (%),[5],79%
same,Population Pyknosed Nuclei (%),[5],61%
same,Population Tubulin-Different-Phenotype (%),[5],35%
same,Total Cell Count,[5],221
same,Population Apoptotic (%),[6],8%
same,Population Fragmented Nuclei (%),[6],6%
same,Population Healthy Nuclei (%),[6],65%
same,Population Hoechst High Intensity Objects (%),[6],3%
same,Population Membrane Permeable-Phenotype (%),[6],9%
same,Population Mitochondria Different-Phenotype (%),[6],11%
same,Population Mitotic Cells (%),[6],91%
same,Population Normal (%),[6],96%
same,Population Pyknosed Nuclei (%),[6],27%
same,Population Tubulin-Different-Phenotype (%),[6],17%
same,Total Cell Count,[6],252
same,Population Apoptotic (%),[7],75%
same,Population Fragmented Nuclei (%),[7],33%
same,Population Healthy Nuclei (%),[7],20%
same,Population Hoechst High Intensity Objects (%),[7],23%
same,Population Membrane Permeable-Phenotype (%),[7],1%
same,Population Mitochondria Different-Phenotype (%),[7],84%
same,Population Mitotic Cells (%),[7],24%
same,Population Normal (%),[7],76%
same,Population Pyknosed Nuclei (%),[7],46%
same,Population Tubulin-Different-Phenotype (%),[7],39%
same,Total Cell Count,[7],330
same,Population Apoptotic (%),[8],23%
same,Population Fragmented Nuclei (%),[8],7%
same,Population Healthy Nuclei (%),[8],55%
same,Population Hoechst High Intensity Objects (%),[8],13%
same,Population Membrane Permeable-Phenotype (%),[8],4%
same,Population Mitochondria Different-Phenotype (%),[8],45%
same,Population Mitotic Cells (%),[8],76%
same,Population Normal (%),[8],86%
same,Population Pyknosed Nuclei (%),[8],36%
same,Population Tubulin-Different-Phenotype (%),[8],42%
same,Total Cell Count,[8],293
same,Population Apoptotic (%),[9],62%
same,Population Fragmented Nuclei (%),[9],18%
same,Population Healthy Nuclei (%),[9],25%
same,Population Hoechst High Intensity Objects (%),[9],21%
same,Population Membrane Permeable-Phenotype (%),[9],2%
same,Population Mitochondria Different-Phenotype (%),[9],41%
same,Population Mitotic Cells (%),[9],37%
same,Population Normal (%),[9],78%
same,Population Pyknosed Nuclei (%),[9],56%
same,Population Tubulin-Different-Phenotype (%),[9],18%
same,Total Cell Count,[9],219
same,Population Apoptotic (%),[10],4%
same,Population Fragmented Nuclei (%),[10],5%
same,Population Healthy Nuclei (%),[10],83%
same,Population Hoechst High Intensity Objects (%),[10],3%
same,Population Membrane Permeable-Phenotype (%),[10],5%
same,Population Mitochondria Different-Phenotype (%),[10],6%
same,Population Mitotic Cells (%),[10],95%
same,Population Normal (%),[10],96%
same,Population Pyknosed Nuclei (%),[10],10%
same,Total Cell Count,[10],465
same,Population Apoptotic (%),[11],74%
same,Population Fragmented Nuclei (%),[11],39%
same,Population Healthy Nuclei (%),[11],24%
same,Population Hoechst High Intensity Objects (%),[11],25%
same,Population Membrane Permeable-Phenotype (%),[11],0%
same,Population Mitochondria Different-Phenotype (%),[11],86%
same,Population Mitotic Cells (%),[11],25%
same,Population Normal (%),[11],74%
same,Population Pyknosed Nuclei (%),[11],36%
same,Population Tubulin-Different-Phenotype (%),[11],56%
same,Total Cell Count,[11],331
same,Population Apoptotic (%),[12],42%
same,Population Fragmented Nuclei (%),[12],7%
same,Population Healthy Nuclei (%),[12],63%
same,Population Hoechst High Intensity Objects (%),[12],9%
same,Population Membrane Permeable-Phenotype (%),[12],2%
same,Population Mitochondria Different-Phenotype (%),[12],35%
same,Population Mitotic Cells (%),[12],57%
same,Population Normal (%),[12],90%
same,Population Pyknosed Nuclei (%),[12],28%
same,Population Tubulin-Different-Phenotype (%),[12],39%
same,Total Cell Count,[12],297
